The target in one data set is Toxin A (Clostridioides difficile, UniProt P16154). The data set is described as follows: Inhibition of Clostridium difficile toxin A […] CHO cells assessed as reduction in caspase 3/7 activation pre-incubated for 1 hr before TcdA addition by luminescence based assay. It is filed as cell-based.
A short description of data set [1]: AUC (0 to infinity) in CD-1 mouse at 1 mg/kg, iv. Format: ADME, organism-based. Also on record: dose 1 mg/kg, time infinity, route intravenous. Conditions: in vivo. The gist of the method:
(§1)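 CD-1 mice, single dose. The i.v. dose was 1 mg/kg in 40% PEG400/5% ethanol/55% water (v/v/v). The p.o. dose was 10 mg/kg in 20% PEG400/80% (0.5% (w/v) CMC with 0.25% (v/v) Tween 80) (v/v). Plasma samples were analysed to derive Cl, T1/2, Vz, AUC0-inf, Cmax, Tmax and oral bioavailability F.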

A short description of data set [2]: Cmax in hamster at 10 mg/kg, po. Format: ADME, organism-based. Also on record: dose 10 mg/kg, route oral. Conditions: cricetinae, in vivo.
A short description of data set [3]: Elimination half life in hamster at 10 mg/kg, po. It is filed as ADME, organism-based. Conditions: cricetinae, in vivo, read-out: beta t1/2 (converted).
The nature of data set [4]: Metabolic stability in human liver microsomes assessed as parent compound remaining after 15 mins. It is filed as ADME, Microsome. To be noted: read-out: Stability. For orientation: Liver microsomes are vesicles of endoplasmic reticulum, rich in cytochrome P450 enzymes.
Data set [5] can be described thus: Apparent volume of distribution during terminal phase in CD-1 mouse at 1 mg/kg, iv. It is filed as ADME, organism-based. To be noted: in vivo. The method, boiled down:
as §1

The nature of data set [6]: Tmax in hamster at 10 mg/kg, po. Conditions: cricetinae, in vivo. It is filed as ADME, organism-based.
Data set [7] in a line: AUC (0 to infinity) in CD-1 mouse at 10 mg/kg, po. Also on record: dose 10 mg/kg, time infinity, route oral. To be noted: in vivo. Format: ADME, organism-based. The method, boiled down:
as §1

Data set [8] is described as follows: Oral bioavailability in CD-1 mouse at 10 mg/kg. Format: ADME, organism-based. Conditions: in vivo. The gist of the method:
as §1

A short description of data set [9]: AUC(infinity) in hamster at 10 mg/kg, po. Also on record: dose 10 mg/kg, time infinity, route oral. It is filed as ADME, organism-based. To be noted: cricetinae, in vivo.
Data set [10] has as its system Clostridioides difficile. The data set is described as follows: Antibacterial activity against Clostridium difficile infected hamster assessed as host survival at 50 mg/kg, po bid treated for 7 days (reference value: 2.3 days). It is filed as functional.
Data set [11] in a line: Apparent oral clearance in hamster at 10 mg/kg, po. Format: ADME, organism-based. To be noted: cricetinae, in vivo.
The target of data set [12] is T1, Toxin B (Clostridioides difficile, UniProt P18177). As to the kind of experiment: Inhibition of C-terminal 6-His tagged recombinant Clostridium difficile toxin B glucosyltransferase domain assessed as reduction in UDP-glucose hydrolysis activity using UDP-glucose substrate and ADP Alexa633 tracer incubated for 3 hrs by fluorescence polarization assay. (Polarisation of emitted light reports the rotation of a fluorescent probe.)
T1 sequence (P18177 whole entry, the tested form may be a part): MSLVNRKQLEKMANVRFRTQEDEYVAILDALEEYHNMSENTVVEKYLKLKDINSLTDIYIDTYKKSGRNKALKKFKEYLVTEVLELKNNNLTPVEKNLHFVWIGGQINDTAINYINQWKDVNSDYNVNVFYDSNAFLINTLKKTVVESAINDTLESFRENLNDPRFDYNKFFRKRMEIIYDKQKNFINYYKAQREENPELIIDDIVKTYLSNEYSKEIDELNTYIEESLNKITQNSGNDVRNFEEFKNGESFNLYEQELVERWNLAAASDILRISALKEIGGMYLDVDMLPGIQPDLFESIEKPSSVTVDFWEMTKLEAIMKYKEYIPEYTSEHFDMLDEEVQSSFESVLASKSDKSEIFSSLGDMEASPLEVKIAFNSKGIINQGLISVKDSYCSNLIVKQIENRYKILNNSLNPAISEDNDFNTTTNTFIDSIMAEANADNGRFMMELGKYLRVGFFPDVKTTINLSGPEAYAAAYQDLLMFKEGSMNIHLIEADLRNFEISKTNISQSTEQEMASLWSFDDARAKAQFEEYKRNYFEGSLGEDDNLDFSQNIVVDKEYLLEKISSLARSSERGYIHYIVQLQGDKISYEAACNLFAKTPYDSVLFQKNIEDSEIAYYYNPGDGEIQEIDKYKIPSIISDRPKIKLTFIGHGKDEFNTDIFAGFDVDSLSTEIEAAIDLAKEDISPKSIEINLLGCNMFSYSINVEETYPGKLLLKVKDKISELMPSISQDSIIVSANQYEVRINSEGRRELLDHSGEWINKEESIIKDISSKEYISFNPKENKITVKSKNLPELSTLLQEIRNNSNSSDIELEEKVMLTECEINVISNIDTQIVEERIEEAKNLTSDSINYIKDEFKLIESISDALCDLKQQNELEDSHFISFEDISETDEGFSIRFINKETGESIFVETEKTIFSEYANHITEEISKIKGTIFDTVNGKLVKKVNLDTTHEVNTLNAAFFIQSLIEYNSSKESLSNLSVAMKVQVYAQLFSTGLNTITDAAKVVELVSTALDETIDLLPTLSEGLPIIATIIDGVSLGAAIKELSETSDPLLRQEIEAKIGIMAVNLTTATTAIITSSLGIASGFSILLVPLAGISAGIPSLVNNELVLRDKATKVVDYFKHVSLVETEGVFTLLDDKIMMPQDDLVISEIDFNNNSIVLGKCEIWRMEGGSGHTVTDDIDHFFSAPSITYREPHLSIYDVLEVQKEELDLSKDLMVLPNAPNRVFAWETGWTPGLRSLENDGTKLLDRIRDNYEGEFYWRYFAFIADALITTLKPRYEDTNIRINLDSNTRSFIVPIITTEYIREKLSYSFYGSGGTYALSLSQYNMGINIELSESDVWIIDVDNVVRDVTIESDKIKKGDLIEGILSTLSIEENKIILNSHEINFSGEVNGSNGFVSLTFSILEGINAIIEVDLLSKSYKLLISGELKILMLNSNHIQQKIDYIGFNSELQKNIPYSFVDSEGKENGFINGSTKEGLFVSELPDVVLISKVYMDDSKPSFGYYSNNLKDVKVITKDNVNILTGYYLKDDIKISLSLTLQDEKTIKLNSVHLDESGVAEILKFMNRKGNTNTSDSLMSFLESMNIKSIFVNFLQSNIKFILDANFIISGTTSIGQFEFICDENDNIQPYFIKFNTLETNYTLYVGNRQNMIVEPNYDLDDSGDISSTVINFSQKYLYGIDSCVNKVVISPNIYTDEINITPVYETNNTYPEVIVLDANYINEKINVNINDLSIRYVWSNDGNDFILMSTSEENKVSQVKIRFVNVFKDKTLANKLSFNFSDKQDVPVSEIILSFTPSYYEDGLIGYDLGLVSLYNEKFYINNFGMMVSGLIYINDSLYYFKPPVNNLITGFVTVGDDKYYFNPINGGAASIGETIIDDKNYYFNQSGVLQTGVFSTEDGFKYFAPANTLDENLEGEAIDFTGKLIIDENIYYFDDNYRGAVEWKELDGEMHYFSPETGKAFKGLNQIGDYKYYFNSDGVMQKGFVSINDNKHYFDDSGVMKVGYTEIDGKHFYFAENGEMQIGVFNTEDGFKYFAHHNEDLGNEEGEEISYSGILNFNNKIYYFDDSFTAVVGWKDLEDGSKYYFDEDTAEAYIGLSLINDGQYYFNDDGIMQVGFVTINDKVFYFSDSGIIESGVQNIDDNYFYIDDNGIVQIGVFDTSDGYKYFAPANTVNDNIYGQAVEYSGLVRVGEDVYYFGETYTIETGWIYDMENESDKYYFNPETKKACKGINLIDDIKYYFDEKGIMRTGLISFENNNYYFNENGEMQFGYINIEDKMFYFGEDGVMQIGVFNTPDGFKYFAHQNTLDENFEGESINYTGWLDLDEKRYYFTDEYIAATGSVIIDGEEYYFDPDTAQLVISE

Data set [13] is described as follows: Cmax in CD-1 mouse at 1 mg/kg, iv. It is filed as ADME, organism-based. Also on record: dose 1 mg/kg, route intravenous. To be noted: in vivo. The gist of the method:
as §1

Data set [14] in a line: Tmax in CD-1 mouse at 10 mg/kg, po. It is filed as ADME, organism-based. Conditions: in vivo. The gist of the method: as §1
Data set [15] is described as follows: Clearance in CD-1 mouse at 1 mg/kg, iv. Format: ADME, organism-based. Conditions: in vivo. The method, boiled down: as §1
Data set [16] can be described thus: Cmax in CD-1 mouse at 10 mg/kg, po. Format: ADME, organism-based. Also on record: dose 10 mg/kg, route oral. Conditions: in vivo. The method, boiled down:
as §1

Data set [17] in a line: Elimination half life in CD-1 mouse at 1 mg/kg, iv. Conditions: in vivo, read-out: beta t1/2 (converted). It is filed as ADME, organism-based. The method, boiled down:
as §1

The target in data set [18] is T1, Toxin B. The data set is described as follows: Inhibition of Clostridium difficile toxin B […] CHO cells assessed as reduction in caspase 3/7 activation pre-incubated for 1 hr before TcdB addition by luminescence based assay. Format: cell-based.
A short description of data set [19]: Metabolic stability in mouse liver microsomes assessed as parent compound remaining after 15 mins. Format: ADME, Microsome. To be noted: read-out: Stability.
Data set [20] deals with Clostridioides difficile. As to the kind of experiment: Antibacterial activity against Clostridium difficile infected hamster assessed as host survival at 5 mg/kg, po bid treated for 7 days (reference value: 2.3 days). Format: functional.

Chain of Toxin A (P16154 whole entry): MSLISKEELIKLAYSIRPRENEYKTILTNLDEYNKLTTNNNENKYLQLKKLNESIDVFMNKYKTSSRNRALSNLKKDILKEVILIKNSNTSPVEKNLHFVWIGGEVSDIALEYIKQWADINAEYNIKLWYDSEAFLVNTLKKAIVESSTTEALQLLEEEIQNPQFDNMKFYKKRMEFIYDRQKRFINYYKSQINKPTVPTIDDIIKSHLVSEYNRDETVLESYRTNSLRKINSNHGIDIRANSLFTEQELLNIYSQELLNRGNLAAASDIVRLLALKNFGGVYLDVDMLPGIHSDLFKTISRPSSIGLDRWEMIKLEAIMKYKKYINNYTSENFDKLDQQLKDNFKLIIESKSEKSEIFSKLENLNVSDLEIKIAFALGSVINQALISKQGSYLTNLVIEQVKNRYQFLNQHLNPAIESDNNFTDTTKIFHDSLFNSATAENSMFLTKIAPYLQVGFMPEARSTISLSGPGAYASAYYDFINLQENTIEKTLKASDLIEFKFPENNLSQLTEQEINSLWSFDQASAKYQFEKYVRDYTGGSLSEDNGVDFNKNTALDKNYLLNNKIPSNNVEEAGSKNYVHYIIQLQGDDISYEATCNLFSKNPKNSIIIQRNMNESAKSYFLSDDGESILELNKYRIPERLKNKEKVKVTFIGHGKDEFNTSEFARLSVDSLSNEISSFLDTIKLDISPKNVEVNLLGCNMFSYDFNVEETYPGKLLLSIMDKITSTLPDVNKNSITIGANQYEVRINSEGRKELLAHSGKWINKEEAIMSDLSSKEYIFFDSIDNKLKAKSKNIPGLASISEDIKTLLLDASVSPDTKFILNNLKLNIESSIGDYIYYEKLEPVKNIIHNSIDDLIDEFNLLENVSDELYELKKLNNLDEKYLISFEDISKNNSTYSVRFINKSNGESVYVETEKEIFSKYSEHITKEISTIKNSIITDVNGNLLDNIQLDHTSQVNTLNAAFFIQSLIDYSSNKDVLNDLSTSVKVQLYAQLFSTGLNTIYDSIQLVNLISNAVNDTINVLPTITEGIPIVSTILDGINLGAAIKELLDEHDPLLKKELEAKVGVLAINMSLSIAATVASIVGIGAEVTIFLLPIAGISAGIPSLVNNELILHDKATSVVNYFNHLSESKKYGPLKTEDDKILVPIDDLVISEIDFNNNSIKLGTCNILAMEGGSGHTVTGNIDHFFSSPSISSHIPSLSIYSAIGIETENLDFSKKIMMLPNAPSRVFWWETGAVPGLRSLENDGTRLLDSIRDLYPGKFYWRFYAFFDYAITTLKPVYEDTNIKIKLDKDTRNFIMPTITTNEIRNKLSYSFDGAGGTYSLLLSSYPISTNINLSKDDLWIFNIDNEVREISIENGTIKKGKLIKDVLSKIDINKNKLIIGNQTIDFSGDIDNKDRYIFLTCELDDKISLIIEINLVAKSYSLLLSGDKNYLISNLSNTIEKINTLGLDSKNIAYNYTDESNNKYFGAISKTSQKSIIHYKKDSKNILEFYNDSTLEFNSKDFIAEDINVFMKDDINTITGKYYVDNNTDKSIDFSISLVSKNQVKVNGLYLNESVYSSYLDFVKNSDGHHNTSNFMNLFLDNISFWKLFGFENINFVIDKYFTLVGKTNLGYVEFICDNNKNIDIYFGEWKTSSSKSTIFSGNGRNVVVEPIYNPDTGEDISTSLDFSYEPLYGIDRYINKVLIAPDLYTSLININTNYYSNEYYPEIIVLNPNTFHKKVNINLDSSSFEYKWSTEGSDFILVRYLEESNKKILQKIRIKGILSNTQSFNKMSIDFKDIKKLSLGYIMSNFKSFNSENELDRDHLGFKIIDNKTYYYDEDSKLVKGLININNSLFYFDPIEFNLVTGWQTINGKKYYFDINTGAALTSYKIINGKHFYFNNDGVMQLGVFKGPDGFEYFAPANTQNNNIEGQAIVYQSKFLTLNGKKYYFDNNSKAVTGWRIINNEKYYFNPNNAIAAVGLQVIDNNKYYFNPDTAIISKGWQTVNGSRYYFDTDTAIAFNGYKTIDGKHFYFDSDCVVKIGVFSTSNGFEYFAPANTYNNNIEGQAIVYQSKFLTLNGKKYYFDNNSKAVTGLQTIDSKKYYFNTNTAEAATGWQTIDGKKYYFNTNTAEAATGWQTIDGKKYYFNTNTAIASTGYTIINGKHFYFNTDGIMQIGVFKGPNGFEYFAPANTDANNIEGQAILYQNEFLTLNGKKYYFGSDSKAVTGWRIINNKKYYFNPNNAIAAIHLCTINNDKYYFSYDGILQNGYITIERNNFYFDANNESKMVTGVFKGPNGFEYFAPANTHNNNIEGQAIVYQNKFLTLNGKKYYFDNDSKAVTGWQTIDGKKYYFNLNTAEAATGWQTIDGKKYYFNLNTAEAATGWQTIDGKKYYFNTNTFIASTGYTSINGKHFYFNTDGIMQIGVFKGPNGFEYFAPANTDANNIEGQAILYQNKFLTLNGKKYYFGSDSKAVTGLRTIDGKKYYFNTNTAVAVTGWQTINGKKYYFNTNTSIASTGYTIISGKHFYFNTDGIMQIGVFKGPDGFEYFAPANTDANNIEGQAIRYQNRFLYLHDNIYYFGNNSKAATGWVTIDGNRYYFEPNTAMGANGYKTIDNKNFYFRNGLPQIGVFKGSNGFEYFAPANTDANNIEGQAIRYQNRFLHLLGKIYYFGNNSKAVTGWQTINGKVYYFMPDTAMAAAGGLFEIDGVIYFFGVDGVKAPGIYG

The term IC50 denotes the concentration needed to halve the response being measured. The AUC(0-inf) is the area under the concentration-time curve extrapolated to infinity. By Cmax is commonly meant the peak of the concentration-time curve. What is called Tmax is the time at which the peak concentration occurs. What is called CL/F is clearance divided by bioavailability, as obtained after extravascular dosing. The clearance is the rate of elimination divided by the concentration. As for `O=C(Nc1ccc(C(F)(F)F)cn1)c1ccc(CN2C(=O)c3ccc(Cl)cc3NC(=O)[C@H]2Cc2ccccn2)cc1Cl`, the IC50 came out at 6300 nM on Toxin A, 18 nM at Toxin B [12] and 250 nM at Toxin B [18]. Moreover, the AUC(0-inf) in data set [1] stood at 592 ng·h/mL; in data set [7], 9420 ng·h/mL; in data set [9], 21500 ng·h/mL. Also, the Cmax in data set [2] was found to be 2750 ng/mL; in [13], 312 ng/mL; in data set [16], 1530 ng/mL. Also, the figures for the half-life in data set [3] and in data set [17] were 10 h and 2.6 h, respectively. Moreover, the figures for the remaining at 0.25 h in data set [4] and in [19] were 94% and 92%, respectively. Also, in data set [5], the Vz/F came to 6.2 L/kg. Also, the Tmax in data set [6] and in [14] was 0.25 h throughout. Further, the F in [8] is listed as 159%. For the same compound, in the data set with Clostridioides difficile [10], the MST worked out at 12.3 days. The apparent clearance (CL/F) in data set [11] stood at 7.8 mL/min/kg. The same compound showed a clearance in data set [15] of 28 mL/min/kg.
Turning to `CN[C@H](CC(C)C)C(=O)N[C@H]1C(=O)N[C@@H](CC(N)=O)C(=O)N[C@H]2C(=O)N[C@H]3C(=O)N[C@H](C(=O)N[C@H](C(=O)O)c4cc(O)cc(O)c4-c4cc3ccc4O)[C@H](O)c3ccc(c(Cl)c3)Oc3cc2cc(c3O[C@@H]2O[C@H](CO)[C@@H](O)[C@H](O)[C@H]2O[C@H]2C[C@](C)(N)[C@H](O)[C@H](C)O2)Oc2ccc(cc2Cl)[C@H]1O` [VANCOMYCIN], the MST in the data set with Clostridioides difficile [20] came to 12 days.

For the origin of these results see ChEMBL document CHEMBL4325886, “Synthesis and SAR studies of novel benzodiazepinedione-based inhibitors of Clostridium difficile (C. difficile) toxin B (TcdB)” (Bioorg Med Chem Lett, 2018).
